EBI2 antag = blocks human EBI2 receptor beta-arrestin signaling; P32249; EBI2 beta-arrestin recruitment, luminescence, 7a,25-OHC stimulated; inhibition, % at 5 µM; 360,000 compounds, 0.81% hits; in the data active = inhibition above about 38%;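 also: enzyme fragment complementation signal reports receptor beta-arrestin coupling in cells; 0% = agonist plus DMSO wells and 100% = wells without agonist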
Target sequence (P32249 whole entry, looked up, the tested form may be a part): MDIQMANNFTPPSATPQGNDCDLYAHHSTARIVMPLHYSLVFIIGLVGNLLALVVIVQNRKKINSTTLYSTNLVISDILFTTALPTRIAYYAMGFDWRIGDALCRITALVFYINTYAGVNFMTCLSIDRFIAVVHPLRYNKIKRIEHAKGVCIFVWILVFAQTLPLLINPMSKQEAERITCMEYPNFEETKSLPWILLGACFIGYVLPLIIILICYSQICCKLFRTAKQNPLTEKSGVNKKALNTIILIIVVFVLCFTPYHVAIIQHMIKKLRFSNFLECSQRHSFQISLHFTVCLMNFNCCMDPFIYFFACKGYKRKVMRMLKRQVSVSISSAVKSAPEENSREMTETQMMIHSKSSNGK
CXCR6 block = inhibitors of human CXCR6 receptor. inhibition, % at 20 µM. O00574. CHO-K1 PathHunter CXCR6 beta-arrestin, luminescence. AID 602244. 360,000 compounds, 0.36% hits; in the data active = inhibition above about 34%, passing the limit was not always enough;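 also: antagonist mode with CXCL16 agonist at 10 nM final; 0% = 10 nM CXCL16 with DMSO and 100% = unstimulated wells without agonist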
APJ ag = APJ receptor agonism; CHO-K1 APJ PathHunter beta-arrestin, luminescence; 0% DMSO wells, 100% apelin; activation, % at 20 µM; 330,000 compounds, 0.11% hits; AID 2520;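 active = activation more than six SD over the plate average, tested at 20 µM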;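 also: 0% = DMSO alone and 100% = apelin-13 at 10 nM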
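Assay system – PathHunter CHO-K1 APJ (AGTRL-1) beta-arrestin reporter cells · Compound – one dose, 20 µM compound, 1% DMSO · Timing – compound 90 min 25 °C, reagent 1 h · Measured by – luminescence from split beta-galactosidase complementation, Galacton Star/Emerald II substrate · Measure – beta-arrestin recruitment to APJ as agonist activity, luminescent signal · Benchmarks – DMSO vs Apelin-13 10 nM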
CCR6 antagonist = CCR6 (human) receptor antagonism. inhibition, % at 20 µM. CHO-K1 CCR6 PathHunter beta-arrestin, luminescence, CCL20-stimulated. AID 493098. 340,000 compounds, 0.49% hits;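 active = compounds whose inhibition of the agonist-driven luminescence signal at 20 µM reaches about 50%, limit read from the data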;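 also: cells stimulated with CCL20 at 14 nM final; plate controls were DMSO with CCL20 for no effect and DMSO without agonist for full effect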
APJ antag = antagonists of human APJ apelin receptor. P35414. CHO-K1 APJ beta-arrestin complementation, luminescence. inhibition, % at 20 µM. 330,000 compounds, 0.32% hits. AID 2521;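 active = inhibition above about 40% at 20 µM, limit read from the data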;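 also: cells challenged with 10 nM apelin-13 agonist together with compound; plate controls were apelin-13 plus DMSO wells for no effect and DMSO wells lacking apelin-13 for full effect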
EBI2 conf = EBI2 (human) antagonism, single concentration confirmation | shares compounds with EBI2 antag | EBI2 beta-arrestin luminescence, 7a,25-OHC antagonism | inhibition, % at 5 µM | 2,400 compounds, 29% hits | AID 651997;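 active = inhibition of at least 50%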
EBI2 ag = EBI2 agonism counter-screen. EBI2-expressing cells, agonist mode, luminescence, 60 min; 0% vehicle, 100% 7α,25-dihydroxycholesterol control. AID 652000. activation, % at 5 µM. shares compounds with EBI2 antag. 2,400 tested, under 10 active;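 active = activation of at least 50%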
bGal cs = inhibits E. coli beta-galactosidase, counter-screen for EBI2 antagonists. inhibition, % at 5 µM. purified beta-galactosidase, luminescent Galacton Star, 15 min. 2,400 compounds, 1% hits. shares compounds with EBI2 antag;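 active = replicate-average signal at least 3 plate SD below neutral wells, shown as high inhibition, flagging enzyme-inhibiting false positives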;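 also: 0% = DMSO wells with enzyme and 100% = wells lacking enzyme; higher means stronger loss of beta-gal luminescence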
The depositor's hits bear a star; . = no result given; ! = not active in a repeat. In the library only some 1.5% were active in any assay of this set; here they are far more common.

SMILES	EBI2 antag	CXCR6 block	APJ ag	CCR6 antagonist	APJ antag	EBI2 conf	EBI2 ag	bGal cs
O=C(c1cc2ccccc2o1)N1CCN(CCOc2ccccc2)CC1	56*	-4	-4	10	-37	38	-1	-13
CCOC(=O)C1=CCN(S(=O)(=O)c2ccccc2Cl)C1c1cccc(Br)c1 (stereo not drawn)	56*	3	.	.	.	20	0	5
S=c1[nH]nc(-c2cc(-c3ccccc3)n[nH]2)n1/N=C/c1ccccc1	51*	0	2	16	20	50	1	9
S=c1[nH]nc(-c2cc(-c3ccccc3)n[nH]2)n1/N=C/C(Br)=C/c1ccccc1	52*	4	-2	13	3	48	0	8
O=C(Nc1ccc([N+](=O)[O-])cc1Cl)c1cc(Cl)ccc1O	-5	8	5	29	5	.	.	.
CCOC(=O)C1CCN(C(=O)/C=C/c2ccccc2)CC1	65*	7	-5	22	-3	51*	-2	-9
COc1ccc(-c2nc3ccc(C)cn3c2NCc2ccccc2)cc1SC1CCCCC1	-28	7	25	10	-12	.	.	.
CCC(C)NC(=O)C1CCN(C(=O)c2ccccc2)CC1 (stereo not drawn)	4	2	0	11	3	.	.	.
CC(C)(C)OC(=O)C(Cc1ccc(OC(C)(C)C)cc1)NC(=O)CNC(=O)CNC(=O)OCc1ccccc1 (stereo not drawn)	-7	-4	2	21	5	.	.	.
O=C(N/N=C/c1ccccc1Cl)c1ccncc1	-8	0	-4	-5	-17	.	.	.
Cc1ccc(OCC(O)CN2CCN(CC(O)COc3ccc(C)cc3)CC2)cc1 (stereo not drawn)	45*	1	-3	4	12	21	0	4
O=C1ON=C(c2ccccc2)/C1=C/c1ccccc1	-5	-2	4	8	5	.	.	.
COC(=O)c1cc(=O)n(CCc2ccc(OC)cc2)c(=Nc2ccc(F)c(Cl)c2)s1	66*	8	-5	14	5	41	-1	7
CCOC(=O)C1CCN(C(=O)/C=C/c2ccc3c(c2)OCO3)CC1	56*	9	-3	2	7	33	-1	-9
O=C(c1ccc(CSCc2ccccc2F)o1)N1CCN(c2ccc(N3CCOCC3)nn2)CC1	-7	-2	-4	7	18	.	.	.
CN1CCN(CC(=O)Nc2cccc(S(=O)(=O)N(C)c3ccccc3)c2)CC1	-15	-4	-3	-6	0	.	.	.
O=C(/C=C/c1cccc(Br)c1)N1CCN(c2ccccn2)CC1	77*	6	-1	11	4	46	1	-10
CCCCCCSc1ccc(-c2nc3ccc(C)cn3c2NCc2ccccc2)cc1	53*	0	-7	3	3	54*!	1	2
CN(c1ccccc1)S(=O)(=O)c1cccc(NC(=O)c2ccc(Cl)c([N+](=O)[O-])c2)c1	46*	-3	7	6	7	65*	1	5
CC(C)=C(NC(=O)c1ccccc1)C(=O)NC(Cc1ccccc1)C(=O)O (stereo not drawn)	-8	-2	-4	15	13	.	.	.
O=C(Nc1ccc2c(c1)OCO2)C1CCCCC1	-3	-13	9	7	0	.	.	.
CCOC(=O)Cn1c(=NC(=O)CSC(C)=O)sc2cc(OC)ccc21	24	10	1	14	20	.	.	.
CN(/C(=N/S(=O)(=O)c1cccs1)c1ccccc1)c1ccccc1	-16	2	-4	12	-4	.	.	.
O=C(c1cc2ccccn2n1)N1CCN(c2cccc(C(F)(F)F)c2)CC1	11	6	0	-15	0	.	.	.
CNC(=S)N1N=C(c2ccc(C)cc2)CC1c1ccc(Br)cc1 (stereo not drawn)	81*	7	-2	6	-3	65*	-1	-9
SMILES	EBI2 antag	CXCR6 block	APJ ag	CCR6 antagonist	APJ antag	EBI2 conf	EBI2 ag	bGal cs
Oc1ccc(Cl)cc1N=Cc1sc2ccccc2c1Cl	-10	-14	.	3	.	.	.	.
Cc1cc(C)c2nc(SCC(=O)Nc3ccccc3N3CCOCC3)c(C#N)cc2c1	40	7	-1	0	-17	.	.	.
O=C(O)c1cc2c(s1)-c1ccccc1OC2	5	1	-1	2	-15	.	.	.
O=C(Cc1ccccc1)OCC(=O)c1cccc([N+](=O)[O-])c1	10	25	-8	34	-7	.	.	.
Cc1cc(OCC(=O)N(C)Cc2ccccc2)ccc1Br	91*	2	-1	23	14	87*	-1	8
O=C(CSc1ccc(Cl)cc1)Nc1ccccc1N1CCN(C(=O)c2ccc(Cl)cc2)CC1	43*	9	0	11	-1	14	0	5
O=[N+]([O-])c1cc(Cl)ccc1N1CCCC1	5	8	-5	7	15	.	.	.
COc1cc(/C=c2\sc3n(c2=O)C(c2ccccc2)C(c2ccccc2)=NN=3)ccc1O (stereo not drawn)	49*	35	-5	41	21	43	-1	10
COc1ccc(OCC(=O)N(C)Cc2ccccc2)cc1	63*	5	-3	12	-2	56*	0	-7
CCOC(=O)N1CCN(C(=O)/C=C/c2ccc(OC)c(OC)c2)CC1	28	9	2	11	-3	.	.	.
CCOC(=O)C1=C(COC(=O)CCOc2ccc(C)cc2)NC(=O)NC1C (stereo not drawn)	5	-4	3	9	-59	.	.	.
O=C(NCc1ccc(F)cc1)C1CCCN(S(=O)(=O)c2ccc(Br)s2)C1 (stereo not drawn)	10	-5	1	15	3	.	.	.
CCOc1ccc(-n2c(-c3ccco3)nc3c(cnn3-c3ccc(C)cc3)c2=O)cc1	47*	10	-1	6	-8	19	1	6
COc1ccc(C(=O)N2CCN(C(=O)c3ccc(-c4ccccc4)cc3)CC2)cc1OC	81*	2	1	15	6	49	0	11
COc1cc2cc(C(=O)N3CCN(c4ccccc4OC)CC3)[nH]c2cc1OC	6	-3	-1	12	-3	.	.	.
CN(/C=C/C(=O)C(F)(F)F)Cc1ccccc1	39*	0	0	-16	-16	6	0	11
O=C(c1cc2cc(F)ccc2[nH]1)N1CCN(C(=O)c2ccco2)CC1	67*	-8	2	-15	-65	37	-1	4
Cc1[nH]n(-c2ccccc2)c(=O)c1N=Nc1ccc(C(=O)O)cc1	6	9	-6	31	33	.	.	.

From PubChem
